Assay results published in the array DNA melting data of Ke et al. (doi:10.1101/2024.01.08.574731).

Columns and labels:
[1] = folding enthalpy; higher = less favourable; fluorescence melt of hairpins on a sequencing array, two-state fit; settings: sodium 0.088 M
Method in brief: (§1)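 On a sequenced MiSeq flow cell, library hairpins with annealed Cy3 and quencher oligos were imaged for Cy3 fluorescence in 2.5 °C steps up to 60 °C, in 50 mM Na-HEPES pH 8.0, 25 mM NaCl. Normalisation used pre-quench Cy3 and control constructs. Bootstrapped two-state fits gave melting temperature and folding enthalpy, combined by inverse variance across four replicates and with fitted temperatures raised by 9.35 °C to match UV melts.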

[2] = melting temperature; fluorescence melt of hairpins on a sequencing array, two-state fit, raised by 9.35 °C to match UV melts; settings: sodium 0.088 M
Method in brief: as §1

Row | Sequence | folding enthalpy [1] | Tm [2]
1 | GATCTGCTACAGATC ((((((...)))))) | -29.6 kcal/mol | 49.6 °C
2 | GATCTGCTATCAGATC ((((((....)))))) | -35.3 kcal/mol | 49.6 °C
3 | GATCTGCTGGCAGATC ((((((....)))))) | -43.6 kcal/mol | 62.5 °C
4 | GATCTGCTTGCAGATC ((((((....)))))) | -40.1 kcal/mol | 67.3 °C
5 | GATCTGGAACAGATC ((((((...)))))) | -37.7 kcal/mol | 58.8 °C
6 | GATCTGGAACCAGATC ((((((....)))))) | -38.5 kcal/mol | 53.9 °C
7 | GATCTGGACTCAGATC ((((((....)))))) | -46.3 kcal/mol | 53.1 °C
8 | GATCTGGCCCAGATC ((((((...)))))) | -35.1 kcal/mol | 49.7 °C
9 | GATCTGGCCCCAGATC ((((((....)))))) | -49.3 kcal/mol | 52.9 °C
10 | GATCTGGCCTCAGATC ((((((....)))))) | -41.7 kcal/mol | 51.7 °C
11 | GATCTGGCTCCAGATC ((((((....)))))) | -39.4 kcal/mol | 53.1 °C
12 | GATCTGGGAAACCGGATC ((((.((....)).)))) | -44.8 kcal/mol | 49.8 °C
13 | GATCTGGGACCAGATC ((((((....)))))) | -43.4 kcal/mol | 54.7 °C
14 | GATCTGGGGACAGATC ((((((....)))))) | -31.4 kcal/mol | 54.3 °C
15 | GATCTGGGGCAGATC ((((((...)))))) | -29.4 kcal/mol | 46.5 °C
16 | GATCTGGGGCCAGATC ((((((....)))))) | -47.6 kcal/mol | 50.5 °C
17 | GATCTGGGTCCAGATC ((((((....)))))) | -42.5 kcal/mol | 52.7 °C
18 | GATCTGGTCCAGATC ((((((...)))))) | -33.4 kcal/mol | 50.8 °C
19 | GATCTGGTCCCAGATC ((((((....)))))) | -39.6 kcal/mol | 54.1 °C
20 | GATCTGGTCGCAGATC ((((((....)))))) | -24.9 kcal/mol | 52.4 °C
21 | GATCTGGTGGCAGATC ((((((....)))))) | -33.9 kcal/mol | 50.1 °C
22 | GATCTGGTTACAGATC ((((((....)))))) | -40.1 kcal/mol | 59.1 °C
23 | GATCTGTAATCAGATC ((((((....)))))) | -37.6 kcal/mol | 48.2 °C
24 | GATCTGTACCCAGATC ((((((....)))))) | -36.4 kcal/mol | 47.5 °C

Row | Sequence | folding enthalpy [1] | Tm [2]
25 | GATCTGTAGGCAGATC ((((((....)))))) | -45 kcal/mol | 51.9 °C
26 | GATCTGTATACAGATC ((((((....)))))) | -40.8 kcal/mol | 54.3 °C
27 | GATCTGTATCCAGATC ((((((....)))))) | -40.3 kcal/mol | 47.4 °C
28 | GATCTGTATTCAGATC ((((((....)))))) | -36.3 kcal/mol | 50.4 °C
29 | GATCTGTCACAGATC ((((((...)))))) | -36.2 kcal/mol | 50.6 °C
30 | GATCTGTCCCCAGATC ((((((....)))))) | -37.5 kcal/mol | 47.9 °C
31 | GATCTGTCCGCAGATC ((((((....)))))) | -43.6 kcal/mol | 52.9 °C
32 | GATCTGTCCTCAGATC ((((((....)))))) | -46.8 kcal/mol | 51 °C
33 | GATCTGTCGCCAGATC ((((((....)))))) | -37.6 kcal/mol | 50.1 °C
34 | GATCTGTCTTCAGATC ((((((....)))))) | -38.7 kcal/mol | 51.4 °C
35 | GATCTGTGAGCAGATC ((((((....)))))) | -40 kcal/mol | 55 °C
36 | GATCTGTGGCCAGATC ((((((....)))))) | -33.9 kcal/mol | 50.4 °C
37 | GATCTGTTATCAGATC ((((((....)))))) | -39.8 kcal/mol | 50.7 °C
38 | GATCTGTTCTCAGATC ((((((....)))))) | -41.3 kcal/mol | 51.5 °C
39 | GATCTTAACTAAGATC ((((((....)))))) | -32.5 kcal/mol | 44 °C
40 | GATCTTAATAAAGATC ((((((....)))))) | -28.5 kcal/mol | 40.9 °C
41 | GATCTTAATGAAGATC ((((((....)))))) | -27.5 kcal/mol | 39.5 °C
42 | GATCTTAGCAAAGATC ((((((....)))))) | -30.9 kcal/mol | 42.4 °C
43 | GATCTTAGCTAAGATC ((((((....)))))) | -43.9 kcal/mol | 48.5 °C
44 | GATCTTAGTCAAGATC ((((((....)))))) | -31.4 kcal/mol | 42.2 °C
45 | GATCTTATATAAGATC ((((((....)))))) | -34.1 kcal/mol | 44.9 °C
46 | GATCTTATCAAGATC ((((((...)))))) | -29.7 kcal/mol | 46 °C
47 | GATCTTATGAAAGATC ((((((....)))))) | -30.6 kcal/mol | 40.6 °C
48 | GATCTTCACGAAGATC ((((((....)))))) | -40.1 kcal/mol | 49.2 °C

Row | Sequence | folding enthalpy [1] | Tm [2]
49 | GATCTTCACTAAGATC ((((((....)))))) | -29.7 kcal/mol | 43.9 °C
50 | GATCTTCATAAGATC ((((((...)))))) | -28.4 kcal/mol | 43.4 °C
51 | GATCTTCATGAAGATC ((((((....)))))) | -43.4 kcal/mol | 51.1 °C
52 | GATCTTCCCGAAGATC ((((((....)))))) | -40.8 kcal/mol | 49.4 °C
53 | GATCTTCCGGAAGATC ((((((....)))))) | -55.2 kcal/mol | 53.1 °C
54 | GATCTTCGTTAAGATC ((((((....)))))) | -32.2 kcal/mol | 43 °C
55 | GATCTTCTACAAGATC ((((((....)))))) | -30.3 kcal/mol | 41.9 °C
56 | GATCTTCTATAAGATC ((((((....)))))) | -30.3 kcal/mol | 43.5 °C
57 | GATCTTCTGTAAGATC ((((((....)))))) | -34.7 kcal/mol | 43.1 °C
58 | GATCTTCTTAAAGATC ((((((....)))))) | -32.7 kcal/mol | 46 °C
59 | GATCTTCTTTAAGATC ((((((....)))))) | -38 kcal/mol | 43.3 °C
60 | GATCTTGAACAAGATC ((((((....)))))) | -34.8 kcal/mol | 49.2 °C
61 | GATCTTGACAAAGATC ((((((....)))))) | -44 kcal/mol | 52.7 °C
62 | GATCTTGATGAAGATC ((((((....)))))) | -23.4 kcal/mol | 44.1 °C
63 | GATCTTGCATAAGATC ((((((....)))))) | -39.9 kcal/mol | 50.9 °C
64 | GATCTTGCCAAGATC ((((((...)))))) | -26.1 kcal/mol | 47.5 °C
65 | GATCTTGCGTAAGATC ((((((....)))))) | -39.6 kcal/mol | 43.6 °C
66 | GATCTTGCTAAAGATC ((((((....)))))) | -38.1 kcal/mol | 53.2 °C
67 | GATCTTGCTAAGATC ((((((...)))))) | -31.8 kcal/mol | 45.4 °C
68 | GATCTTGTAAAGATC ((((((...)))))) | -43.5 kcal/mol | 53.8 °C
69 | GATCTTGTCAAAGATC ((((((....)))))) | -41.9 kcal/mol | 54.8 °C
70 | GATCTTGTGGAAGATC ((((((....)))))) | -29.4 kcal/mol | 41.3 °C
71 | GATCTTTAACAAGATC ((((((....)))))) | -32.6 kcal/mol | 38.1 °C
72 | GATCTTTCGGAAGATC ((((((....)))))) | -33.4 kcal/mol | 43.9 °C

Row | Sequence | folding enthalpy [1] | Tm [2]
73 | GATCTTTCTCAAGATC ((((((....)))))) | -33.4 kcal/mol | 42.6 °C
74 | GATCTTTGACAAGATC ((((((....)))))) | -25.1 kcal/mol | 39.4 °C
75 | GATCTTTGATAAGATC ((((((....)))))) | -25.5 kcal/mol | 42.6 °C
76 | GATCTTTGTGAAGATC ((((((....)))))) | -41.7 kcal/mol | 47.7 °C
77 | GATCTTTGTTAAGATC ((((((....)))))) | -33.6 kcal/mol | 44 °C
78 | GATCTTTTGAAGATC ((((((...)))))) | -27.8 kcal/mol | 43.6 °C
79 | GATCTTTTTCAAGATC ((((((....)))))) | -33.6 kcal/mol | 42.3 °C
80 | GATGAAGAAATTCATC ((((((....)))))) | -24.9 kcal/mol | 43.3 °C
81 | GATGACACGAAAGTGATC (((..(((....)))))) | -11.4 kcal/mol | 30.9 °C
82 | GATGACGAAAGTCATC ((((((....)))))) | -36.3 kcal/mol | 67.4 °C
83 | GATGACGGAAACGTTATC (((.(((....))).))) | -29.6 kcal/mol | 46.2 °C
84 | GATGAGCGAAAGCTGATC (((.(((....))).))) | -22.1 kcal/mol | 45.9 °C
85 | GATGATGCGAAAGCAATC (((..(((....)))))) | -13.7 kcal/mol | 37.6 °C
86 | GATGCAGGAAACTACATC ((((.((....)).)))) | -30.7 kcal/mol | 36.4 °C
87 | GATGCAGGAAACTGTATC (((.(((....))).))) | -33.5 kcal/mol | 44.9 °C
88 | GATGCAGGAAACTGTGTC ((..(((....)))..)) | -27.1 kcal/mol | 35.5 °C
89 | GATGCCGAAAGGCAAATC ((((((....)))..))) | -10.4 kcal/mol | 35.4 °C
90 | GATGCCGAAAGGCACATC ((((((....)))..))) | -8.64 kcal/mol | 33.3 °C
91 | GATGCCGAAAGGCGCATC ((((((....)))..))) | -9.01 kcal/mol | 32.6 °C
92 | GATGCCGAAAGGCTAATC ((((((....)))..))) | -9.64 kcal/mol | 30.1 °C
93 | GATGCCGAAAGGCTCATC ((((((....)))..))) | -10.4 kcal/mol | 32.7 °C
94 | GATGCCGGAAACGGCACC (.(((((....))))).) | -9.72 kcal/mol | 44.5 °C
95 | GATGCCGGAAACGGCGTC ((.((((....)))).)) | -21.2 kcal/mol | 62.6 °C
